Key:
[1] = target: T1, Adrenergic receptor alpha-2 (Rattus norvegicus, UniProt P22086+P19328+P22909); assay: Displacement of [3H]-Clonidine from alpha2 adrenergic receptor in rat brain cerebral cortex membranes by liquid scintillation counting analysis; assay type: cell membranes, Membrane
T1 sequence (P22086 whole entry): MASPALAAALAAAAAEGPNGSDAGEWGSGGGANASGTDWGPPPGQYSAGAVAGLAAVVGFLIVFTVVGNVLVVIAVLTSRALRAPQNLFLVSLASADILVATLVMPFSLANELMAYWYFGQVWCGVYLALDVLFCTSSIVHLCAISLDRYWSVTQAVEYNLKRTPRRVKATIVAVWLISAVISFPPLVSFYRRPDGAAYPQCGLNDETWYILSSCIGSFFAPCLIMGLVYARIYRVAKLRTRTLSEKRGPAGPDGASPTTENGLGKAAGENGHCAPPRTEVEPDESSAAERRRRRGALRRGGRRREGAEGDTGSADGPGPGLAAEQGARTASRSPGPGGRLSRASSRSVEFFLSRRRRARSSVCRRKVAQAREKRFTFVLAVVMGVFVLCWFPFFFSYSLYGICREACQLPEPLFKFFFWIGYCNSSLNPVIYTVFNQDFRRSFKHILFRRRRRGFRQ
T1 sequence (P19328 whole entry): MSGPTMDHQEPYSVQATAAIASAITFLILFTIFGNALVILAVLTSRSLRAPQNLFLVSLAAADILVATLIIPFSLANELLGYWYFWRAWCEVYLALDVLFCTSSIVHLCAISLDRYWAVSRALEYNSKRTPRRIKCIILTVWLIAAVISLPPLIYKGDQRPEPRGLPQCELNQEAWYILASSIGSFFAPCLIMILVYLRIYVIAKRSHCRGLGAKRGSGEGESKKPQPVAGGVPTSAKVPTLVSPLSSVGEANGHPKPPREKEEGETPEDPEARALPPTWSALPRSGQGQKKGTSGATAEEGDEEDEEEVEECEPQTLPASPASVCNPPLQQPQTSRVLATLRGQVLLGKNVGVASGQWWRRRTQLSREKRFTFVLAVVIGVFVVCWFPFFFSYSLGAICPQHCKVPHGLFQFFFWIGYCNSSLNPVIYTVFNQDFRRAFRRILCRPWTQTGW
T1 sequence (P22909 whole entry): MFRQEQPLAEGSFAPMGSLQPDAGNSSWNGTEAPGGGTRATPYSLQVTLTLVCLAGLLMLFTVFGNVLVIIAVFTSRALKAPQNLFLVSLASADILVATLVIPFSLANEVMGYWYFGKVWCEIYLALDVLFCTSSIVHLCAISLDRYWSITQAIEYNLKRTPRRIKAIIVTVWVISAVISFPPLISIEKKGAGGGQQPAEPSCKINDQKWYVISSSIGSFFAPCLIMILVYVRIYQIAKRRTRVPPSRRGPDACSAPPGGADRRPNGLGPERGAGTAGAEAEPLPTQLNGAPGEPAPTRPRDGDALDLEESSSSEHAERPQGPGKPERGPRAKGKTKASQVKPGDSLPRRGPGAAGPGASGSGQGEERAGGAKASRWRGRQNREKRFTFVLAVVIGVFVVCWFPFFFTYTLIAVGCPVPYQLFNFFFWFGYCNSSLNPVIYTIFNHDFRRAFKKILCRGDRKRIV
In short: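 Rat cerebral cortex homogenized in ice-cold 50 mM Tris–HCl (pH 7.6), spun at 20,000 g for 20 min (0–4 °C), resuspended and spun again. Membranes incubated with 0.2 nM [3H]-prazosin (α1) or 2 nM [3H]-clonidine (α2) and seven to eight compound concentrations (10^-11 to 10^-4 M). Non-specific binding defined with 10 µM phentolamine (prazosin) or 10 µM clonidine (clonidine). Ended by GF/C filtration, counted by liquid scintillation. Run in duplicate; Ki from two independent experiments.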

[2] = target: T2, Alpha-1B adrenergic receptor (Homo sapiens, UniProt P35368); assay: Intrinsic activity at human alpha1B adrenergic receptor expressed in CHOK1 cells co-expressing aequorin assessed as inhibition of agonist induced calcium mobilization preincubated for 15 mins followed by agonist addition measured for 20 secs in presence of coelenterazine H by luminescence assay; assay type: cell-based, CHO-K1
T2 sequence (P35368 whole entry): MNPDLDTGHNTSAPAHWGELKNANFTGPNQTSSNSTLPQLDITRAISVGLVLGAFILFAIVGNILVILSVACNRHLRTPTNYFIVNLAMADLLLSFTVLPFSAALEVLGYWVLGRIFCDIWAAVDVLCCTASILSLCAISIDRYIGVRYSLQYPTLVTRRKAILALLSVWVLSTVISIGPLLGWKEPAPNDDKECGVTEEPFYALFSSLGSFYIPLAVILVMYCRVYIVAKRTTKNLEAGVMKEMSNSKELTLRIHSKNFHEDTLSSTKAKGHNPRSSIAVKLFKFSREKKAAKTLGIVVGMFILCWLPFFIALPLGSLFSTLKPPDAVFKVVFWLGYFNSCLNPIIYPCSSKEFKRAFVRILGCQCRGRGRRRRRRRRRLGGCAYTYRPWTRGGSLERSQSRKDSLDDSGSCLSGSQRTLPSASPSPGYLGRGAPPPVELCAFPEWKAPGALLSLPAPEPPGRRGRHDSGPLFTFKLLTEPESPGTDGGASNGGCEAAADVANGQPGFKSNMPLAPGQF
In short: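 Frozen ready-to-use cells stably expressing α1B receptor and aequorin, resuspended in assay buffer with 5 µM coelenterazine h and rotated overnight at rt in the dark. Diluted to 5000 cells/20 µL. Agonist mode: cells injected onto ligands, light recorded 20 s. Antagonist mode: 15 min with compound at room temperature, then agonist at 3× EC80 final, light recorded 20 s. Mean EC50 from three experiments.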

[3] = Selectivity ratio of EC50 for human alpha1B adrenergic receptor expressed in CHOK1 cells co-expressing aequorin assessed as inhibition of agonist induced calcium mobilization to EC50 for alpha1A adrenergic receptor (unknown origin) assessed as inhibition of agonist induced effect; assay type: cell-based; conditions: cho-k1

## COc1ccc(S(=O)(=O)NC2CCN(CCOc3ccccc3OC)CC2)cc1OC
[1]
  Ki: 2140 nM
[2]
  EC50: 461 nM
[3]
  Ratio EC50: 2.4

## COc1ccccc1OCCN1CCC(CNS(=O)(=O)c2cccc(Cl)c2)CC1
[1]
  Ki: 439 nM
[2]
  EC50: 15.5 nM
[3]
  Ratio EC50: 0.13

## COc1ccccc1OCCN1CCC(CNS(=O)(=O)c2cccc(Cl)c2F)CC1
[1]
  Ki: 678 nM
[2]
  EC50: 14.1 nM
[3]
  Ratio EC50: 0.17

## COc1ccccc1OCCN1CCC(CNS(=O)(=O)c2cncc3ccccc23)CC1
[1]
  Ki: 695 nM
[2]
  EC50: 515 nM
[3]
  Ratio EC50: 3.68

## COc1ccccc1OCCN1CCC(NS(=O)(=O)c2cncc3ccccc23)CC1
[1]
  Ki: 297 nM
[2]
  EC50: 608 nM
[3]
  Ratio EC50: 6.1

## COc1ccc(S(=O)(=O)NCC2CCN(CCOc3ccccc3OC)CC2)cc1OC
[1]
  Ki: 644 nM
[2]
  EC50: 599 nM
[3]
  Ratio EC50: 3.73

## CC(C)Oc1ccccc1OCCN1CCC(CNS(=O)(=O)c2cccc3cccnc23)CC1
[1]
  Ki: 947 nM
[2]
  EC50: 105 nM
[3]
  Ratio EC50: 3.07

## COc1ccccc1OCCN1CCC(CNS(=O)(=O)c2cc(Cl)ccc2F)CC1
[1]
  Ki: 1345 nM
[2]
  EC50: 12.7 nM
[3]
  Ratio EC50: 0.08

## CC(C)Oc1ccccc1OCCN1CCC(CNS(=O)(=O)c2cccc(Cl)c2F)CC1
[1]
  Ki: 1212 nM
[2]
  EC50: 42.1 nM
[3]
  Ratio EC50: 3.8
